Results taken from ChEMBL document CHEMBL5724801, “EUbOPEN Chemogenomics Library - Multiplex” (2024).
Where “and” joins values, the source holds several entries; their conditions need not be identical. Equal values may be shown once.

Tested on: U2OS
Assay: Multiplex assay against U2OS
Assay type: toxicity, cell-based
Settings: human, 12 h, 1 µM, compound concentration 1 uM
In short: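 Cells stained live at seeding with Hoechst33342, BioTracker Green Microtubule Cytoskeleton Dye, MitoTracker Red and Annexin V Alexa Fluor 680 were imaged on a CQ1 microscope at 37°C and 5% CO2 after compound addition. Their classification by CellPathfinder machine-learning gating ran from Hoechst high-intensity objects versus normal cells, to healthy, pyknosed or fragmented nuclei among normal cells, to mitotic or apoptotic among pyknosed cells. Tubulin, mitochondrial-mass and membrane-permeability phenotypes are per cents of healthy-nucleus cells.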

Q: What does the source list for COc1cc(Nc2ncc3c(n2)-c2ccc(Cl)cc2C(c2c(F)cccc2OC)=NC3)ccc1C(=O)O [ALISERTIB]?
A: Population Apoptotic (%): 63% and 71%; Population Fragmented Nuclei (%): 23% and 35%; Population Healthy Nuclei (%): 65% and 55%; Population Hoechst High Intensity Objects (%): 1% and 4%; Population Membrane Permeable-Phenotype (%): 4% and 8%; Population Mitochondria Different-Phenotype (%): 3% and 4%; Population Mitotic Cells (%): 36% and 28%; Population Normal (%): 98% and 95%; Population Pyknosed Nuclei (%): 10% and 8%; Population Tubulin-Different-Phenotype (%): 3% and 11%

Q: Which “Population Apoptotic (%)” value does the source give for C[C@H](C[C@H](N)C(=O)O)C(=O)O [2S,4R-4-METHYLGLUTAMATE] here?
A: 31.91% and 61.54%

Q: And the “Population Fragmented Nuclei (%)” value?
A: 3.36% and 4%

Q: And the “Population Healthy Nuclei (%)” value?
A: 85.37% and 85.6%

Q: And the “Population Hoechst High Intensity Objects (%)” value?
A: 0%

Q: And the “Population Membrane Permeable-Phenotype (%)” value?
A: 2.25% and 5.61%

Q: What about the “Population Mitochondria Different-Phenotype (%)” value of the same compound?
A: 0% and 3.74%

Q: And the “Population Mitotic Cells (%)” value?
A: 68.09% and 38.46%

Q: And the “Population Normal (%)” value?
A: 100%

Q: And the “Population Pyknosed Nuclei (%)” value?
A: 11.27% and 10.4%

Q: What about the “Population Tubulin-Different-Phenotype (%)” value of the same compound?
A: 0.28% and 0%

Same assay, conditions: human, 12 h, 10 µM, compound concentration 10 uM

Q: For COc1cc(Nc2ncc3c(n2)-c2ccc(Cl)cc2C(c2c(F)cccc2OC)=NC3)ccc1C(=O)O [ALISERTIB], which “Population Apoptotic (%)” value is on record?
A: 79% and 71%

Q: And the “Population Fragmented Nuclei (%)” value?
A: 31% and 12%

Q: And the “Population Healthy Nuclei (%)” value?
A: 57% and 82%

Q: What about the “Population Hoechst High Intensity Objects (%)” value of the same compound?
A: 3% and 2%

Q: What about the “Population Membrane Permeable-Phenotype (%)” value of the same compound?
A: 11% and 5%

Q: What about the “Population Mitochondria Different-Phenotype (%)” value of the same compound?
A: 5% and 1%

Q: And the “Population Mitotic Cells (%)” value?
A: 20% and 28%

Q: What about the “Population Normal (%)” value of the same compound?
A: 96% and 97%

Q: And the “Population Pyknosed Nuclei (%)” value?
A: 11% and 5%

Q: And the “Population Tubulin-Different-Phenotype (%)” value?
A: 4% and 0%

Q: Which “Population Apoptotic (%)” value does the source give for C[C@H](C[C@H](N)C(=O)O)C(=O)O [2S,4R-4-METHYLGLUTAMATE] here?
A: 36.84% and 47.06%

Q: And the “Population Fragmented Nuclei (%)” value?
A: 0.57% and 3.31%

Q: What about the “Population Healthy Nuclei (%)” value of the same compound?
A: 88.51% and 85.43%

Q: What about the “Population Hoechst High Intensity Objects (%)” value of the same compound?
A: 0%

Q: What about the “Population Membrane Permeable-Phenotype (%)” value of the same compound?
A: 1.95% and 3.88%

Q: And the “Population Mitochondria Different-Phenotype (%)” value?
A: 0.32% and 6.98%

Q: What about the “Population Mitotic Cells (%)” value of the same compound?
A: 63.16% and 52.94%

Q: And the “Population Normal (%)” value?
A: 100%

Q: What about the “Population Pyknosed Nuclei (%)” value of the same compound?
A: 10.92% and 11.26%

Q: What about the “Population Tubulin-Different-Phenotype (%)” value of the same compound?
A: 3.25% and 0.78%

Q: What about the “Total Cell Count” value of the same compound?
A: 348 and 151

Same assay, conditions: human, 24 h, 1 µM, compound concentration 1 uM

Q: COc1cc(Nc2ncc3c(n2)-c2ccc(Cl)cc2C(c2c(F)cccc2OC)=NC3)ccc1C(=O)O [ALISERTIB] was tested. Which “Population Apoptotic (%)” value did it give?
A: 78% and 75%

Q: And the “Population Fragmented Nuclei (%)” value?
A: 26% and 20%

Q: And the “Population Healthy Nuclei (%)” value?
A: 64% and 63%

Q: And the “Population Hoechst High Intensity Objects (%)” value?
A: 1% and 2%

Q: And the “Population Membrane Permeable-Phenotype (%)” value?
A: 9% and 6%

Q: What about the “Population Mitochondria Different-Phenotype (%)” value of the same compound?
A: 4% and 2%

Q: What about the “Population Mitotic Cells (%)” value of the same compound?
A: 21% and 25%

Q: And the “Population Normal (%)” value?
A: 98% and 97%

Q: And the “Population Pyknosed Nuclei (%)” value?
A: 8% and 15%

Q: And the “Population Tubulin-Different-Phenotype (%)” value?
A: 5% and 2%

Q: What does the source list for C[C@H](C[C@H](N)C(=O)O)C(=O)O [2S,4R-4-METHYLGLUTAMATE]?
A: Population Apoptotic (%): 54.55% and 80%; Population Fragmented Nuclei (%): 3.12% and 6.67%; Population Healthy Nuclei (%): 86.79% and 84.24%; Population Hoechst High Intensity Objects (%): 0% and 0.6%; Population Membrane Permeable-Phenotype (%): 1.48% and 3.6%; Population Mitochondria Different-Phenotype (%): 0% and 5.04%; Population Mitotic Cells (%): 45.45% and 20%; Population Normal (%): 100% and 99.4%; Population Pyknosed Nuclei (%): 10.09% and 9.09%; Population Tubulin-Different-Phenotype (%): 0.42% and 0%

Same assay, conditions: human, 24 h, 10 µM, compound concentration 10 uM

Q: With COc1cc(Nc2ncc3c(n2)-c2ccc(Cl)cc2C(c2c(F)cccc2OC)=NC3)ccc1C(=O)O [ALISERTIB] as the compound, how does the “Population Apoptotic (%)” value read?
A: 84% and 90%

Q: What about the “Population Fragmented Nuclei (%)” value of the same compound?
A: 30% and 12%

Q: What about the “Population Healthy Nuclei (%)” value of the same compound?
A: 55% and 77%

Q: And the “Population Hoechst High Intensity Objects (%)” value?
A: 4%

Q: And the “Population Membrane Permeable-Phenotype (%)” value?
A: 13% and 9%

Q: And the “Population Mitochondria Different-Phenotype (%)” value?
A: 5% and 4%

Q: What about the “Population Mitotic Cells (%)” value of the same compound?
A: 15% and 9%

Q: What about the “Population Normal (%)” value of the same compound?
A: 95%

Q: And the “Population Pyknosed Nuclei (%)” value?
A: 13% and 9%

Q: And the “Population Tubulin-Different-Phenotype (%)” value?
A: 4% and 5%

Q: Which “Population Apoptotic (%)” value does the source give for C[C@H](C[C@H](N)C(=O)O)C(=O)O [2S,4R-4-METHYLGLUTAMATE] here?
A: 38.3% and 31.25%

Q: What about the “Population Fragmented Nuclei (%)” value of the same compound?
A: 0.43% and 1.99%

Q: And the “Population Healthy Nuclei (%)” value?
A: 89.42% and 90.05%

Q: And the “Population Hoechst High Intensity Objects (%)” value?
A: 0.22% and 0%

Q: And the “Population Membrane Permeable-Phenotype (%)” value?
A: 1.45% and 3.31%

Q: What about the “Population Mitochondria Different-Phenotype (%)” value of the same compound?
A: 0.48% and 3.87%

Q: And the “Population Mitotic Cells (%)” value?
A: 61.7% and 68.75%

Q: And the “Population Normal (%)” value?
A: 99.78% and 100%

Q: And the “Population Pyknosed Nuclei (%)” value?
A: 10.15% and 7.96%

Q: And the “Population Tubulin-Different-Phenotype (%)” value?
A: 1.45% and 0.55%

Q: What about the “Total Cell Count” value of the same compound?
A: 464 and 201

Same assay, conditions: human, 48 h, 1 µM, compound concentration 1 uM

Q: With COc1cc(Nc2ncc3c(n2)-c2ccc(Cl)cc2C(c2c(F)cccc2OC)=NC3)ccc1C(=O)O [ALISERTIB] as the compound, how does the “Population Apoptotic (%)” value read?
A: 85% and 78%

Q: What about the “Population Fragmented Nuclei (%)” value of the same compound?
A: 28% and 29%

Q: What about the “Population Healthy Nuclei (%)” value of the same compound?
A: 59% and 53%

Q: What about the “Population Hoechst High Intensity Objects (%)” value of the same compound?
A: 3%

Q: What about the “Population Membrane Permeable-Phenotype (%)” value of the same compound?
A: 6% and 11%

Q: What about the “Population Mitochondria Different-Phenotype (%)” value of the same compound?
A: 5% and 6%

Q: What about the “Population Mitotic Cells (%)” value of the same compound?
A: 14% and 21%

Q: And the “Population Normal (%)” value?
A: 96%

Q: What about the “Population Pyknosed Nuclei (%)” value of the same compound?
A: 12% and 17%

Q: And the “Population Tubulin-Different-Phenotype (%)” value?
A: 3% and 4%

Q: With C[C@H](C[C@H](N)C(=O)O)C(=O)O [2S,4R-4-METHYLGLUTAMATE] as the compound, how does the “Population Apoptotic (%)” value read?
A: 50% and 51.52%

Q: And the “Population Fragmented Nuclei (%)” value?
A: 3.72% and 3.91%

Q: And the “Population Healthy Nuclei (%)” value?
A: 89.03% and 84.34%

Q: And the “Population Hoechst High Intensity Objects (%)” value?
A: 0%

Q: What about the “Population Membrane Permeable-Phenotype (%)” value of the same compound?
A: 1.47% and 2.11%

Q: And the “Population Mitochondria Different-Phenotype (%)” value?
A: 0% and 2.95%

Q: What about the “Population Mitotic Cells (%)” value of the same compound?
A: 50% and 48.48%

Q: What about the “Population Normal (%)” value of the same compound?
A: 100%

Q: What about the “Population Pyknosed Nuclei (%)” value of the same compound?
A: 7.24% and 11.74%

Q: What about the “Population Tubulin-Different-Phenotype (%)” value of the same compound?
A: 1.02% and 1.27%

Same assay, conditions: human, 48 h, 10 µM, compound concentration 10 uM

Q: For COc1cc(Nc2ncc3c(n2)-c2ccc(Cl)cc2C(c2c(F)cccc2OC)=NC3)ccc1C(=O)O [ALISERTIB], which “Population Apoptotic (%)” value is on record?
A: 88%

Q: What about the “Population Fragmented Nuclei (%)” value of the same compound?
A: 34% and 16%

Q: What about the “Population Healthy Nuclei (%)” value of the same compound?
A: 44% and 70%

Q: What about the “Population Hoechst High Intensity Objects (%)” value of the same compound?
A: 9% and 5%

Q: And the “Population Membrane Permeable-Phenotype (%)” value?
A: 16% and 7%

Q: What about the “Population Mitochondria Different-Phenotype (%)” value of the same compound?
A: 9% and 3%

Q: And the “Population Mitotic Cells (%)” value?
A: 11%

Q: What about the “Population Normal (%)” value of the same compound?
A: 90% and 94%

Q: What about the “Population Pyknosed Nuclei (%)” value of the same compound?
A: 21% and 13%

Q: And the “Population Tubulin-Different-Phenotype (%)” value?
A: 9% and 2%

Q: Which “Population Apoptotic (%)” value does the source give for C[C@H](C[C@H](N)C(=O)O)C(=O)O [2S,4R-4-METHYLGLUTAMATE] here?
A: 54.05% and 54.84%

Q: And the “Population Fragmented Nuclei (%)” value?
A: 2.19% and 2.47%

Q: What about the “Population Healthy Nuclei (%)” value of the same compound?
A: 89.7% and 89.01%

Q: And the “Population Hoechst High Intensity Objects (%)” value?
A: 0%

Q: And the “Population Membrane Permeable-Phenotype (%)” value?
A: 1.1% and 1.23%

Q: And the “Population Mitochondria Different-Phenotype (%)” value?
A: 0.12% and 1.23%

Q: What about the “Population Mitotic Cells (%)” value of the same compound?
A: 45.95% and 45.16%

Q: And the “Population Normal (%)” value?
A: 100%

Q: And the “Population Pyknosed Nuclei (%)” value?
A: 8.11% and 8.52%

Q: And the “Population Tubulin-Different-Phenotype (%)” value?
A: 1.47% and 0.31%

Q: And the “Total Cell Count” value?
A: 913 and 364
